Test results from ChEMBL document CHEMBL1154198, “Chemical genetics of Plasmodium falciparum” (Nature, 2010).

Assays:
Plasmodium falciparum [1] = test: ST_JUDE: Plasmodium falciparum K1 EC50 (uM) as measured by SYBR green dye; type: functional, organism-based
Trypanosoma brucei = test: ST_JUDE: Cytotoxicity using luciferase to measure ATP as an indicator of the viability of Trypanosoma brucei; type: functional, organism-based
[2] = ST_JUDE: Cytotoxicity using luciferase to measure ATP as an indicator of the viability of human foreskin fibroblast cells (BJ); type: toxicity, cell-based
Plasmodium falciparum [3] = test: ST_JUDE: Cytotoxicity against Plasmodium falciparum K1; type: functional, organism-based
How it was run: (§1)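 Asexual P. falciparum grown in human erythrocytes, exposed to compounds for 72 h, and growth read as the DNA quantity in treated versus control cultures. Dose-response run at 12 concentrations from 10 μM to 5 nM.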

Plasmodium falciparum [4] = test: ST_JUDE: Cytotoxicity against Plasmodium falciparum W2; type: functional, organism-based
Plasmodium falciparum [5] = test: ST_JUDE: Cytotoxicity against Plasmodium falciparum SB-A6; type: functional, organism-based
[6] = ST_JUDE: Cytotoxicity using luciferase to measure ATP as an indicator of the viability of human Burkitt''s lymphoma lymphoblast cells (Raji); type: toxicity, cell-based
[7] = ST_JUDE: Cytotoxicity using luciferase to measure ATP as an indicator of the viability of human epithelial embryonic kidney cells (HEK293); type: toxicity, cell-based
Plasmodium falciparum [8] = test: ST_JUDE: Cytotoxicity against Plasmodium falciparum Dd2; type: functional, organism-based
Toxoplasma gondii = test: ST_JUDE: Growth inhibition of to Toxoplasma gondii, in human U-2OS cells, as measured by luciferase.; type: functional, organism-based; conditions: RH, U2OS
How it was run: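 T. gondii parasites engineered to express luciferase; drug sensitivity read by luminescence.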

Plasmodium falciparum [9] = test: ST_JUDE: Cytotoxicity against Plasmodium falciparum V1/S; type: functional, organism-based
Plasmodium falciparum [10] = test: ST_JUDE: Plasmodium falciparum 3D7 EC50 (uM) as measured by SYBR green dye; type: functional, organism-based
Plasmodium falciparum [11] = test: ST_JUDE: Cytotoxicity against Plasmodium falciparum 3D7; type: functional, organism-based; how it was run: as §1
Leishmania major = test: ST_JUDE: Cytotoxicity using Alamar Blue to measure viability of Leishmania major; type: functional, organism-based
How it was run: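 L. major promastigotes; drug susceptibility read with Alamar Blue.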

Plasmodium falciparum [12] = test: ST_JUDE: Cytotoxicity against Plasmodium falciparum D10 transfected with yeast DHOD; type: functional, organism-based
[13] = ST_JUDE: Cytotoxicity using luciferase to measure ATP as an indicator of the viability of human epithelial hepatocellular carcinoma cells (HepG2); type: toxicity, cell-based

## CCN(CC)Cc1cc(Nc2ccnc3cc(Cl)ccc23)ccc1O
Plasmodium falciparum [1]
  EC50: 26.1 nM
Trypanosoma brucei
  EC50: > 38600 nM
[2]
  EC50: > 40200 nM
Plasmodium falciparum [3]
  EC50: 42.6 nM
Plasmodium falciparum [4]
  EC50: 12 nM
Plasmodium falciparum [5]
  EC50: 32.5 nM
[6]
  EC50: > 40200 nM
[7]
  EC50: > 40200 nM
Plasmodium falciparum [8]
  EC50: 74.4 nM
Toxoplasma gondii
  EC50: > 22100 nM
Plasmodium falciparum [9]
  EC50: 45 nM
Plasmodium falciparum [10]
  EC50: 28.6 nM
Plasmodium falciparum [11]
  EC50: 44.3 nM
Leishmania major
  EC50: > 17200 nM
Plasmodium falciparum [12]
  EC50: 49.9 nM
[13]
  EC50: > 40200 nM

## COc1ccc(NC(=O)C2c3ccccc3C(=O)N(C3CCCC3)C2c2cccs2)cc1 (configuration not stated)
Plasmodium falciparum [1]
  EC50: 1220 nM
Trypanosoma brucei
  EC50: 6530 nM
[2]
  EC50: > 40700 nM
Plasmodium falciparum [3]
  EC50: 1170 nM
Plasmodium falciparum [4]
  EC50: > 10500 nM
Plasmodium falciparum [5]
  EC50: 1970 nM
[6]
  EC50: > 40700 nM
[7]
  EC50: > 40700 nM
Plasmodium falciparum [8]
  EC50: 1110 nM
Toxoplasma gondii
  EC50: > 22300 nM
Plasmodium falciparum [9]
  EC50: 1020 nM
Plasmodium falciparum [10]
  EC50: 979 nM
Plasmodium falciparum [11]
  EC50: 1230 nM
Leishmania major
  EC50: > 17400 nM
Plasmodium falciparum [12]
  EC50: 1410 nM
[13]
  EC50: > 40700 nM

## CN(C)c1cc[n+](CC(=O)c2ccc(Br)cc2)cc1
Plasmodium falciparum [1]
  EC50: 1500 nM
Trypanosoma brucei
  EC50: > 29600 nM
[2]
  EC50: > 30800 nM
Plasmodium falciparum [3]
  EC50: 2610 nM
Plasmodium falciparum [4]
  EC50: > 7920 nM
Plasmodium falciparum [5]
  EC50: > 7920 nM
[6]
  EC50: > 30800 nM
[7]
  EC50: > 30800 nM
Plasmodium falciparum [8]
  EC50: 1030 nM
Toxoplasma gondii
  EC50: > 16900 nM
Plasmodium falciparum [9]
  EC50: > 7920 nM
Plasmodium falciparum [10]
  EC50: 1090 nM
Plasmodium falciparum [11]
  EC50: 1610 nM
Leishmania major
  EC50: > 13200 nM
Plasmodium falciparum [12]
  EC50: 4300 nM
[13]
  EC50: > 30800 nM

## O=[N+]([O-])c1ccc2c(c1)c1ccccc1n2Cc1ccccc1O
Plasmodium falciparum [1]
  EC50: 1250 nM
Trypanosoma brucei
  EC50: 24500 nM
[2]
  EC50: > 35300 nM
Plasmodium falciparum [3]
  EC50: 1070 nM
Plasmodium falciparum [4]
  EC50: 3700 nM
Plasmodium falciparum [5]
  EC50: 2320 nM
[6]
  EC50: 18200 nM
[7]
  EC50: > 35300 nM
Toxoplasma gondii
  EC50: > 19300 nM
Plasmodium falciparum [9]
  EC50: > 9060 nM
Plasmodium falciparum [10]
  EC50: 1260 nM
Plasmodium falciparum [11]
  EC50: 1300 nM
Leishmania major
  EC50: > 15100 nM
Plasmodium falciparum [12]
  EC50: 1800 nM
[13]
  EC50: > 35300 nM

## Cc1ccc(N2C(N)=NC(N)=NC2(C)C)cc1
Plasmodium falciparum [1]
  EC50: 989 nM
Trypanosoma brucei
  EC50: > 33500 nM
[2]
  EC50: > 34900 nM
Plasmodium falciparum [3]
  EC50: 676 nM
Plasmodium falciparum [4]
  EC50: 729 nM
Plasmodium falciparum [5]
  EC50: 15.1 nM
[6]
  EC50: > 34900 nM
[7]
  EC50: > 34900 nM
Plasmodium falciparum [8]
  EC50: 2030 nM
Toxoplasma gondii
  EC50: 5710 nM
Plasmodium falciparum [9]
  EC50: > 8970 nM
Plasmodium falciparum [10]
  EC50: 33.3 nM
Plasmodium falciparum [11]
  EC50: 21.4 nM
Leishmania major
  EC50: > 15000 nM
Plasmodium falciparum [12]
  EC50: 785 nM
[13]
  EC50: > 34900 nM

## CC(C)(C)NC(=O)c1cn(C2CCCCC2)cc(C(=O)NC2CCN(Cc3ccccc3)C2)c1=O (configuration not stated)
Plasmodium falciparum [1]
  EC50: 4090 nM
Trypanosoma brucei
  EC50: 19900 nM
[2]
  EC50: > 28700 nM
Plasmodium falciparum [3]
  EC50: 1980 nM
Plasmodium falciparum [4]
  EC50: 2140 nM
Plasmodium falciparum [5]
  EC50: 704 nM
[6]
  EC50: > 28700 nM
[7]
  EC50: > 28700 nM
Plasmodium falciparum [8]
  EC50: 507 nM
Toxoplasma gondii
  EC50: > 15700 nM
Plasmodium falciparum [9]
  EC50: 4840 nM
Plasmodium falciparum [10]
  EC50: 658 nM
Plasmodium falciparum [11]
  EC50: 787 nM
Leishmania major
  EC50: > 12300 nM
Plasmodium falciparum [12]
  EC50: 1520 nM
[13]
  EC50: > 28700 nM

## CC(C)CN1C(=O)c2ccccc2C(C(=O)Nc2cccc(C(F)(F)F)c2)C1c1cccs1 (configuration not stated)
Trypanosoma brucei
  EC50: 3300 nM
[2]
  EC50: > 47200 nM
[6]
  EC50: > 47200 nM
[7]
  EC50: > 47200 nM
Toxoplasma gondii
  EC50: > 25900 nM
Leishmania major
  EC50: > 20200 nM
[13]
  EC50: 37700 nM
